Results on 38 variants are retold here after the RNAGym collection of RNA variant scans (doi:10.1126/science.aae0568).

Variants at the floor of the assay were thinned out.

First the molecules themselves.
B1: tRNA (parent)
chain: GUUCCGUUGGCGUAAUGGUAACGCGUCUCCCUCCUAAGGAGAAGACUGCGGGUUCGAGUCCCGUACGGAACG

In the data set the parent is B1. Briefly: yeast fitness relative to wild type (ratio to wild type); higher = fitter; tRNA-Arg(CCU), competitive growth, 37 C, YPD. In a few lines:
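Variants of the tRNA-Arg(CCU) gene were chemically synthesised with a 3% per-site mutation rate across 69 sites and placed at the native genomic locus in Saccharomyces cerevisiae. Six parallel replicates of the pooled strains were competed in YPD at 37°C for 24 hours, and gene amplicons from the start and end populations were read by 100-nucleotide paired-end sequencing. Darwinian fitness relative to wild type was derived from changes in genotype frequencies. Genotypes required ≥ 100 starting reads, and estimates < 0.5 were set to 0.5.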
For GUUCCGUUGCCGUAAUGGUAACGCGUUUCCCUCCUAAAGAGAAGAGUGCGGGUUCGAGUCCCAUACGGAACG, the yeast fitness was not above 0.5. Then GUUCCGUUGGCGUAAUGGUCACGCGUCUCCCUCCUGAGGAGAAGACUGCGGGUUCGAGUCCCGUACGGAACG, with 0.908; and GUUCGGUUGACGUAAUGGUAACGCGUCUCCCUCCUAAGGAGAAGACUGCGGGUUCGAGUCCCGUACGGAACG, with 0.804; and GUUCCGUUGGCGUAAUGCUAGCGCGUCUCCCUCCUAAGGAGAAGACUGCGGGUUCGAGUCCCGUACAGAACG, with not above 0.5. The figure for GUUCCGUUGGCGUAAUGGUAACGCGUCACCCUCCUAAGGAGAAGACUGCGGGUUCGAGUACCGUACGGAACG is 0.535; for GUUCCGUUGGCGUAAUGGUAACGCGUCUCCCUCCUAAGGAGAAGACUGUGGGUUCGAGCCCGGUACGGAACG it is 0.503; for GUUCCGUUGGCGUAAUGGUAACGCGUCUCUCUCCUAAGGAGAAGACUGCGGGUUCGAGUCCCGUAUGGUACG it is 0.602.

As for GUUGCGUCGGCGUAAUGGUAACGCAUCUCCCUCCUAAGGAGUAGACUGCGGGUUCGAGUCCCGUACGGAACG, the yeast fitness was not above 0.5. As for GUUCCGUUGCCGUAAUGGUAAGGCGUCUGCCUCCUAAGGAGAAGAUUGCGGGUUCGAGUCCCGUCCGGAACG, the yeast fitness is not above 0.5. For the variant GUUCCGUUGGCGUAAUGGUAACGCGUCUCCCCCCUAAGGAGAAGACUACGGGUUCGAGUCCCGUACGGAUCG, the yeast fitness is 0.783. Then GUUCCGUUGGCGUAAUGGUAACGCGUCUCCCUCCUAAGGAGAAGCGUGAGGGUUCGAGUCCCGUACGGUACG, with not above 0.5. Then GUUCCGUUGGCGUAGUGGUAACGCGUCUCCCUCCUAAGGAGCAGACUGAGGGUUCGAGUCCCGUACGGAACG, with 0.527; and GUUCGGCUGGGGUAAUGGUAACGCGUCUCCCUCCUAAGGGGAAGACUGCGGGUUCGUGUCCCGUACGGAUCG, with not above 0.5. Then GUUAAGUUGGCGUAAUGGUUACGCGUCUCCCUCCUAAGGAGAAGACUGCGGGUUCGAGUCCCGUACGGCACG, with 0.551; and GUUCCGUCGGUGUAAUCGUAACGCGUCUCCAUCCUAAGGAGAAGACUGCGGGUUCGAGUCCCGUCCGGAACG, with not above 0.5.

As for GUUCCGUUGGUGUGAUGGUAACGGGUCUCCCUCCUAAGGAGAAGACUGCGGGUUCGAGUCCCGUACGGAACG, the yeast fitness is not above 0.5. The figure for GUCCCGUUGGCGUAAUGGUAACGCGUCUCCCUCCUAAGGAGAAGCCUGCGGGUUCGAGUCCCGUACAGAACG is not above 0.5. On to GUGCCGUUGGCGUAAUAGUAACGCGUGUCCCUUCUAAGGAGAAGGCUGCGGGUUCGAGUCCCGUACGGAACG, for which the yeast fitness is not above 0.5. The figure for GUUCCGUUGGCGUAAUGGUAACGCGUCUCCGUCCUAAGGGGAAGCCCGCGGGAUCGAGUCCCGUACGGAUCG is not above 0.5.

GUUCAGUUGGCGUAAUGGUAACGCGUCUCCCUCCUAAGAAGAAAACUGCGGGUUCGAGUCCCGUACGGAACG: the yeast fitness came to 0.62. The figure for GAUCCGUUGGCGUAAUGGUAACGCGUCUCCCUGCUAAGGAGCAGACUGCGGGUUCGAGUCCCAUACGGAACG is not above 0.5; for GUGCCGUUGGCGUGAUGGUAACGCGUCUCCCUCCUAAGGAGAAGACUGCGGGUUCGAGUCCGGUACGGGACG it is not above 0.5; for GUUCCGUUGGCGUAAUGGUAACGCGUCACCCUCCUAAGGAGGAGACUGCGGGUUCGAGUCCCGUACGGAACG it is 0.667. As for GUUACGUUGGCGUAAUGGUAACGCGUCUCCCUCGUAAGGAGAAGACUGCGGGUUCGAGUCACGUACGGAACG, the yeast fitness is not above 0.5. On to GUUCCGGUGGCGUAAUGGUAACGCGUCUCACUCCUAAGGAGAAGACUGCGGGUUCGAGUCCCGUACGGCACG, for which the yeast fitness was 0.798. Then GUUCCGUUGGCGUACUGAUAACGCGUCUCCCUCCUAAGGAGAAGACUGCGGGUUCGAGUCCCGUACGGAACG, with 0.74; and GUUCCGUUGGCGUAAUGGUAACGCGUCUCCCUCCUACGGAGAAGACUGCGGGUUCGAGUCCCGUACGGCACG, with 0.865; and GUUCCGUUGGCGUGAUGGUGACGCGUCUCCCUCCUAAGGAGAAGACUGCGGGUUCGAGUCCCGUACGGCACG, with 0.528. Then GUUCCGUUGGCGUAAUGGUAGCGCGUCUCCCUCCUAAGGAGAAGACUGCGGGUUCCAGUCCAGUACGGAACG, with not above 0.5; and GUUCCGUUGGGGUAAUGGUAACGCGUCUCCCUCCUAAGGAGAAGACUGCGGGUUGGAGUCCCCUACCGAACG, with 0.557; and GUUCGGUUGGCGUAAUGGUAACGCGUCUCCCUCCUAAGGAGAAGACUGCGGGUUCGAGUCCGGAACGGAACG, with not above 0.5. The figure for GUUCCGUUGGGGUAAUGGUAACGCGUCUCCCUCCUAAGGAGAAGACUGCAGGUUCGAGUCCCGUACGGAACG is 0.716; for GUUCCGCUGGCGUAAUGGUAACGCGUCUCCCUCCUAACGAGAAGACUGAGGGUUCAAGUCGCGUACGGAACG it is not above 0.5.

On to GAUCCGUUGACGUAAUCGUAACGCGUCUCCCUCCCAAGGAGAAGACUGCGGGUUGGAGUCCCGUACGGAACG, for which the yeast fitness was not above 0.5. Consider GUUCCGUUGGCGUAAUGGUAACGCGUCUCCCGGCUAAGGAGAAGACUGCGGGUUCGAGUCCCGUACGGAGCG, for which the yeast fitness is not above 0.5.

With GUUCGGUUCGCGUAAUGGUAACGCGUCUCCCUCCUAAGGAGAAGACUGCGGGUUCGAGUCCCGUUCGGAACG, the yeast fitness is 0.555. On to GUUCCGUUGGCGUAAUGGUAACGCGUCUCCUUCCUAAGGAGAAGACUGCGGGUUCGCGUCCCGUACGGAACG, for which the yeast fitness was 0.574. The figure for GUUCCGGUGGCGUAAUGGUAACGCGUCUCCCUCCUAAGGAGAAGACUGCGGGUUCAAGUCCCGUACGGAACG is 1.06.
